Assay results published in ChEMBL document CHEMBL2331187, “Efficient synthesis of 3H,3'H-spiro[benzofuran-2,1'-isobenzofuran]-3,3'-dione as novel skeletons specifically for influenza virus type B inhibition” (Eur J Med Chem, 2013).

Experiments:
Influenza B virus [1] = test: Antiviral activity against Influenza B virus (B/Brisbane/60/2008) infected in MDCK cells assessed as inhibition of virus-induced cytopathogenicity at 1 hr post-infection measured after 3 days by fluorescein-diacetate based fluorimetric analysis; type: functional, cell-based; conditions: B/Brisbane/60/2008, MDCK
In short: (§1)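 Confluent MDCK monolayers were mock-infected or infected with about 50-100 PFU of influenza virus per well. At read-out the medium was removed and cells were stained with fluorescein diacetate in PBS for 20 min at 35 °C. Fluorescence was read at ex 485/em 538 nm. CC50 and EC50 were derived from the fluorescence, and the selectivity index was taken as CC50/EC50.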

Influenza B virus [2] = test: Antiviral activity against Influenza B virus (B/Lee/40) infected in MDCK cells assessed as inhibition of virus-induced cytopathogenicity at 1 hr post-infection measured after 3 days by fluorescein-diacetate based fluorimetric analysis; type: functional, organism-based; conditions: B/Lee/1940, MDCK; in short: as §1
Influenza B virus [3] = test: Antiviral activity against Influenza B virus (B/Taiwan/2/62) infected in MDCK cells assessed as inhibition of virus-induced cytopathogenicity at 1 hr post-infection measured after 3 days by fluorescein-diacetate based fluorimetric analysis; type: functional, organism-based; in short: as §1
Influenza B virus [4] = test: Antiviral activity against Influenza B virus (B/Panama/45/1990) infected in MDCK cells assessed as inhibition of virus-induced cytopathogenicity at 1 hr post-infection measured after 3 days by fluorescein-diacetate based fluorimetric analysis; type: functional, cell-based; conditions: B/Panama/45/1990, MDCK; in short: as §1
Influenza A virus = test: Antiviral activity against Influenza A virus (A/Taiwan/1/1986(H1N1)) infected in MDCK cells assessed as inhibition of virus-induced cytopathogenicity at 1 hr post-infection measured after 3 days by fluorescein-diacetate based fluorimetric analysis; type: functional, organism-based; in short: as §1
[5] = Cytotoxicity against MDCK cells after 3 days by fluorescein diacetate-based fluorimetric analysis; type: cell-based, Canis lupus familiaris; conditions: dog; in short: as §1
MDCK = test: Cytotoxicity against MDCK cells assessed as cell death at 500 uM after 3 days by fluorescein diacetate-based fluorimetric analysis; design: species or system Canis lupus familiaris; conditions: dog, 72 h
[6] = Selectivity ratio of CC50 for MDCK cells to EC50 for Influenza B virus (B/Panama/45/1990); type: ADME, cell-based; conditions: dog, read-out: Ratio CC50/EC50; in short: as §1
Human alphaherpesvirus 2 = test: Antiviral activity against Herpes simplex virus 2 MS infected in Vero cells assessed as inhibition of virus-induced cytopathogenicity by MTT assay; type: functional, organism-based; conditions: Human alphaherpesvirus 2, MS
In short: (§2)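 MTT-based CPE assay in Vero cells with HSV-1 strain F or HSV-2 strain MS. CC50 is the concentration that reduces viability of uninfected Vero cells by 50%. EC50 is the concentration that improves viability of HSV-infected cells by 50%.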

Human alphaherpesvirus 1 = test: Antiviral activity against Herpes simplex virus 1 F infected in Vero cells assessed as inhibition of virus-induced cytopathogenicity by MTT assay; type: functional, organism-based; conditions: Human alphaherpesvirus 1, strain F; in short: as §2
[7] = Cytotoxicity against african green monkey Vero cells by MTT assay; type: cell-based; conditions: chlorocebus sabaeus; in short: as §2
[8] = Selectivity ratio of CC50 for MDCK cells to EC50 for Influenza B virus (B/Brisbane/60/2008); type: ADME, cell-based; conditions: dog, read-out: Ratio CC50/EC50; in short: as §1
[9] = Selectivity ratio of CC50 for MDCK cells to EC50 for Influenza B virus (B/Lee/40); type: ADME, cell-based; conditions: dog, read-out: Ratio CC50/EC50; in short: as §1
[10] = Selectivity ratio of CC50 for MDCK cells to EC50 for Influenza B virus (B/Taiwan/2/62); type: ADME, cell-based; conditions: dog, read-out: Ratio CC50/EC50; in short: as §1
[11] = tested on: Human immunodeficiency virus 2; test: Antiviral activity against Human immunodeficiency virus 2 ROD infected in MT4 cells assessed as inhibition of virus-induced cytopathogenicity by MTT assay; type: functional, organism-based; conditions: Human immunodeficiency virus 2, ISOLATE ROD
In short: (§3)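 MTT-based CPE assay in MT4 cells. CC50 is the concentration that reduces viability of uninfected MT4 cells by 50%. EC50 is the concentration that improves viability of HIV-infected cells by 50%.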

[12] = Cytotoxicity against human MT4 cells by MTT assay; type: cell-based; in short: as §3
[13] = tested on: Human immunodeficiency virus 1; test: Antiviral activity against Human immunodeficiency virus 1 3B infected in MT4 cells assessed as inhibition of virus-induced cytopathogenicity by MTT assay; type: functional, organism-based; in short: as §3

Row | Structure (SMILES) | EC50 (Influenza B virus [1]) | EC50 (Influenza B virus [2]) | EC50 (Influenza B virus [3]) | EC50 (Influenza B virus [4]) | EC50 (Influenza A virus) | CC50 at 72 h [5] | also measured
1 | Cc1ccc2c(c1)OC1(OC(=O)c3ccccc31)C2=O (stereo not drawn) | 46.9 µM | 59.9 µM | 31.2 µM | 25.7 µM | 27.8 µM | 376 µM | 
2 | O=C1OC2(Oc3cc(F)ccc3C2=O)c2ccccc21 (stereo not drawn) |  |  |  | 8.2 µM | 100 µM | > 500 µM | Activity (MDCK): > 20%; selectivity ratio [6]: > 15
3 | O=C1OC2(Oc3c(Cl)ccc(Cl)c3C2=O)c2ccccc21 (stereo not drawn) |  |  |  | 18.4 µM | 25.5 µM | 86 µM | 
4 | Cc1cc2c(cc1C)C(=O)C1(OC(=O)c3ccccc31)O2 (stereo not drawn) | 4.8 µM | 16.1 µM | 3.6 µM | 3 µM | 23.4 µM | > 500 µM | EC50 (Human alphaherpesvirus 2): > 312 µM; EC50 (Human alphaherpesvirus 1): > 312 µM; CC50 [7]: 312 µM; selectivity ratio [8]: 30; selectivity ratio [9]: 30; selectivity ratio [10]: 30; selectivity ratio [6]: > 15; EC50 [11]: > 158 µM; CC50 [12]: 158 µM; EC50 [13]: > 158 µM
5 | Nc1ccn([C@H]2CC[C@@H](CO)O2)c(=O)n1 [ZALCITABINE] |  |  |  |  |  |  | EC50 [11]: 0.4 µM; CC50 [12]: 75.2 µM; EC50 [13]: 0.4 µM
6 | COc1ccc2c(c1)OC1(OC(=O)c3ccccc31)C2=O (stereo not drawn) |  |  |  | > 500 µM | > 500 µM | > 500 µM | 
7 | Nc1ccc2c(c1)OC1(OC(=O)c3ccccc31)C2=O (stereo not drawn) |  |  |  | 27.4 µM | 49 µM | 305 µM | 
8 | Nc1nc2c(ncn2COCCO)c(=O)[nH]1 [ACYCLOVIR] |  |  |  |  |  |  | EC50 (Human alphaherpesvirus 2): 58.6 µM; EC50 (Human alphaherpesvirus 1): 1.7 µM; CC50 [7]: > 50 µM
9 | CCCc1ccc2c(c1)C(=O)C1(OC(=O)c3ccccc31)O2 (stereo not drawn) | 27.6 µM | 33.7 µM | 25 µM | 9.8 µM | 30.8 µM | 100 µM | 
10 | NC12CC3CC(CC(C3)C1)C2 [AMANTADINE] | > 100 µM | > 100 µM | > 100 µM | > 100 µM | 0.6 µM | > 100 µM | 
11 | Cc1ccc2c(c1)C(=O)C1(OC(=O)c3ccccc31)O2 (stereo not drawn) | 28 µM | 32.8 µM | 24.8 µM | 7.6 µM | 32.9 µM | 293 µM | 
12 | Cc1ccc(C)c2c1OC1(OC(=O)c3ccccc31)C2=O (stereo not drawn) | 42.7 µM | > 187 µM | 66.6 µM | > 187 µM | > 187 µM | 187 µM | 
13 | Cc1cc(C)c2c(c1)OC1(OC(=O)c3ccccc31)C2=O (stereo not drawn) | > 500 µM | > 500 µM | > 500 µM | > 500 µM | 11.4 µM | > 500 µM | 
14 | O=C1OC2(Oc3ccc(Cl)cc3C2=O)c2ccccc21 (stereo not drawn) | 28.6 µM | 38.8 µM | 21.7 µM | 7.8 µM | 25.2 µM | 153 µM | 
15 | O=C1OC2(Oc3c(Cl)cccc3C2=O)c2ccccc21 (stereo not drawn) | 96.3 µM | 227 µM | 61.4 µM | 21.7 µM | 174 µM | > 500 µM | 
16 | CCc1ccc2c(c1)OC1(OC(=O)c3ccccc31)C2=O (stereo not drawn) | 32.2 µM | 34.4 µM | 12.1 µM | 11.2 µM | 34.6 µM | 103 µM | 
17 | Cc1cc2c(cc1C)C1(OC2=O)Oc2cc(C(C)C)ccc2C1=O (stereo not drawn) |  |  |  | > 500 µM | 321 µM | > 500 µM | 
18 | CCc1ccc2c(c1)C(=O)C1(OC(=O)c3ccccc31)O2 (stereo not drawn) | 25.4 µM | 31.2 µM | 9.3 µM | 7.5 µM | 28.1 µM | 112 µM | 

Row | Structure (SMILES) | EC50 (Influenza B virus [1]) | EC50 (Influenza B virus [2]) | EC50 (Influenza B virus [3]) | EC50 (Influenza B virus [4]) | EC50 (Influenza A virus) | CC50 at 72 h [5] | also measured
19 | Cc1ccc2c(c1C)OC1(OC(=O)c3ccccc31)C2=O (stereo not drawn) | 23.5 µM | 32 µM | 28.9 µM | 9.9 µM | 7.1 µM | 370 µM | 
20 | Cc1cccc2c1OC1(OC(=O)c3ccccc31)C2=O (stereo not drawn) | 104 µM | 199 µM | 53 µM | 24.7 µM | 83.2 µM | > 500 µM | 
21 | O=c1[nH]cnc2c1ncn2[C@H]1CC[C@@H](CO)O1 [DIDANOSINE] |  |  |  |  |  |  | EC50 [11]: 34.7 µM; CC50 [12]: > 500 µM; EC50 [13]: 7.8 µM
22 | O=C1OC2(Oc3cc(-c4ccccc4)ccc3C2=O)c2ccccc21 (stereo not drawn) |  |  |  | < 6.2 µM | 7.6 µM | 36.3 µM | selectivity ratio [6]: < 5
23 | O=C1OC2(Oc3ccccc3C2=O)c2ccccc21 (stereo not drawn) |  |  |  | 88.1 µM | > 500 µM | > 500 µM | selectivity ratio [6]: 20
24 | NC(=O)c1nc(F)cnc1O [FAVIPIRAVIR] | 1.32 µM | 1.93 µM | 2.84 µM | 1.94 µM | 6.95 µM | > 100 µM | 
25 | O=C1OC2(Oc3ccc(-c4ccccc4)cc3C2=O)c2ccccc21 (stereo not drawn) | 12.1 µM | 14.1 µM | 10.8 µM | 6.6 µM | > 30.3 µM | 30.3 µM | selectivity ratio [6]: < 5
26 | O=C1OC2(Oc3cc4ccccc4cc3C2=O)c2ccccc21 (stereo not drawn) | 132 µM | 159 µM | 39.4 µM | 96.1 µM | 206 µM | > 500 µM | 
27 | O=C1OC2(Oc3c(ccc4ccccc34)C2=O)c2ccccc21 (stereo not drawn) |  |  |  | < 6.2 µM | < 6.2 µM | 40.4 µM | 
28 | O=C1OC2(Oc3cc4c(cc3C2=O)CCC4)c2ccccc21 (stereo not drawn) | 4.8 µM | 10.6 µM | 5.7 µM | 2.1 µM | 9.8 µM | 80.4 µM | 
29 | Cc1cc2c(c(C)c1C)C(=O)C1(OC(=O)c3ccccc31)O2 (stereo not drawn) | 103 µM | 254 µM | 23.2 µM | 11 µM | > 500 µM | > 500 µM | 
30 | COc1cccc2c1OC1(OC(=O)c3ccccc31)C2=O (stereo not drawn) | 81.1 µM | 58.2 µM | 42.3 µM | 23.6 µM | 126 µM | 253 µM | 
31 | O=C1OC2(Oc3c(cccc3-c3ccccc3)C2=O)c2ccccc21 (stereo not drawn) | 11.2 µM | 12.2 µM | 8.3 µM | 4.3 µM | 12.9 µM | 29.2 µM | selectivity ratio [6]: < 5
32 | COc1cc2c(cc1OC)C1(OC2=O)Oc2cc(C(C)C)ccc2C1=O (stereo not drawn) |  |  |  | 33.3 µM | > 500 µM | > 500 µM | Activity (MDCK): 47%; selectivity ratio [6]: > 15
33 | CC(C)c1ccc2c(c1)OC1(OC(=O)c3ccccc31)C2=O (stereo not drawn) |  |  |  | 44.9 µM | 148 µM | 314 µM | 
34 | O=C1OC2(Oc3cc(Cl)ccc3C2=O)c2ccccc21 (stereo not drawn) |  |  |  | > 500 µM | > 500 µM | > 500 µM | 
35 | CCOC(=O)c1ccc2c(c1)C(=O)C1(OC(=O)c3ccccc31)O2 (stereo not drawn) |  |  |  | > 500 µM | > 500 µM | > 500 µM | 
